# Data published in ChEMBL document CHEMBL3745688, “Discovery of novel hybrids of diaryl-1,2,4-triazoles and caffeic acid as dual inhibitors of cyclooxygenase-2 and 5-lipoxygenase for cancer therapy” (Eur J Med Chem, 2016).
# Tests used:
# [1] = Antiproliferative activity against human Caco2 cells after 72 hrs by MTT assay; format: functional, cell-based; settings: Caco-2, 72 h
# Outline: (§1)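 Cells seeded at 5×10^4/well, grown 24 h at 37 °C in 5% CO₂, then exposed to compounds dissolved in DMSO at a range of concentrations for 72 h. MTT (5 mg/mL in PBS) added for 4 h, then OD read at 570 nm. IC50 taken from dose-response curves, mean ± S.D. of three independent experiments.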
# [2] = Antiproliferative activity against human PC3 cells after 72 hrs by MTT assay; format: functional, cell-based; settings: PC-3, 72 h; outline: as §1
# A549 = assay: Antiproliferative activity against human A549 cells after 72 hrs by MTT assay; format: functional, cell-based; settings: A549, 72 h; outline: as §1
# [3] = molecular target: T1, Prostaglandin G/H synthase 2 (Rattus norvegicus, UniProt P35355); assay: Inhibition of COX2 in rat abdominal macrophages assessed as PGE2 production pretreated for 30 mins followed by addition of 10 uM arachidonic acid as substrate for 20 mins by EIA
# T1 sequence (P35355 whole entry): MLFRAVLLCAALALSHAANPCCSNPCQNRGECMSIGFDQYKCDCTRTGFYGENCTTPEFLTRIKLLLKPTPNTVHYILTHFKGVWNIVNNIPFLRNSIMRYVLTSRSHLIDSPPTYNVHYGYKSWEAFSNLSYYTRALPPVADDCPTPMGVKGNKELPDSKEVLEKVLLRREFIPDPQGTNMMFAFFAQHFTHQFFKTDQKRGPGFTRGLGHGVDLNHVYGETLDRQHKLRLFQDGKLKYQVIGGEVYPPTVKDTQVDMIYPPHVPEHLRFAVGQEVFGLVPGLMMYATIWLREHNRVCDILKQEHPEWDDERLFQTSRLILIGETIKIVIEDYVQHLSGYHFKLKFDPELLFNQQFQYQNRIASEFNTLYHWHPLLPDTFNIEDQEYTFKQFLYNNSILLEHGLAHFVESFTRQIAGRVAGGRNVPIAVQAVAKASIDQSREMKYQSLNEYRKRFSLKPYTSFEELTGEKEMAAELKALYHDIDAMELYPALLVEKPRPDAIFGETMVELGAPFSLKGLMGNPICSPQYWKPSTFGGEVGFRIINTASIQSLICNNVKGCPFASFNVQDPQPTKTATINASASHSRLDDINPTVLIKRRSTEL
# [4] = Antiproliferative activity against mouse B16F10 cells after 72 hrs by MTT assay; format: functional, cell-based; settings: B16-F10, 72 h; outline: as §1
# [5] = molecular target: T2, Polyunsaturated fatty acid 5-lipoxygenase (Rattus norvegicus, UniProt P12527); assay: Inhibition of 5-LOX in Sprague-Dawley rat leukocytes assessed as A23187 stimulated LTB4 production pretreated for 30 mins followed by addition of A23187 for 30 mins by EIA; format: cell-based
# T2 sequence (P12527 whole entry): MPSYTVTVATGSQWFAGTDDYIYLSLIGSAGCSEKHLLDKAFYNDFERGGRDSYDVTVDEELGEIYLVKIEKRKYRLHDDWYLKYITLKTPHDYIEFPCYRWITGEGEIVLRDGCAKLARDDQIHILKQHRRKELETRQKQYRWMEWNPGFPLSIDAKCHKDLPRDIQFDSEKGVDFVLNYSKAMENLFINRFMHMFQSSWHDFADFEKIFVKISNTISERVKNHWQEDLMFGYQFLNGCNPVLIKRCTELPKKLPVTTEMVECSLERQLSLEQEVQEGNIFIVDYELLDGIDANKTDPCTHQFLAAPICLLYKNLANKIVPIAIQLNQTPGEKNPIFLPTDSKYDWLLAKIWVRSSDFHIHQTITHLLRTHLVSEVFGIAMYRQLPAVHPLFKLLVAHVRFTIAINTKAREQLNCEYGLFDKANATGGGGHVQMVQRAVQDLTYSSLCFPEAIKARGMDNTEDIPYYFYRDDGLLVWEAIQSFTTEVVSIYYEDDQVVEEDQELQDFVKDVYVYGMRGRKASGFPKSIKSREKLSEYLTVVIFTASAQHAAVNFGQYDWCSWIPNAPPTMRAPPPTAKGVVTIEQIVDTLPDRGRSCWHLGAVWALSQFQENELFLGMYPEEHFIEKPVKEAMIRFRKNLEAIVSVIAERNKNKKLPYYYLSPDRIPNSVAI
# Outline: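 Rat peritoneal leukocytes collected from Sprague-Dawley rats primed i.p. with 0.2% glycogen (20 mL/kg). Cells in Hanks solution plated at 1.0×10^6/well and held 10 min at 37 °C. Pretreated 30 min with L-cysteine (10 mM), indomethacin (1 mg/L) and compound or DMSO. A23187 added for 30 min. LTB4 in the clarified supernatant measured by EIA; % inhibition from OD; IC50 by Bliss method.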
SMILES,IC50 [1],IC50 [2],IC50 (A549),IC50 [3],IC50 [4],IC50 [5]
NS(=O)(=O)c1ccc(-c2nc(SCCOC(=O)/C=C/c3ccccc3)nn2-c2ccc(Br)cc2)cc1,20.9 µM,20.1 µM,19.7 µM,0.67 µM,21.2 µM,1.28 µM
NS(=O)(=O)c1ccc(-c2nc(SCCCOC(=O)/C=C/c3ccc(O)c(O)c3)nn2-c2ccccc2)cc1,–,–,–,0.64 µM,–,0.77 µM
CC(=O)Oc1ccc(/C=C/C(=O)OCCCSc2nc(-c3ccc(S(C)(=O)=O)cc3)n(-c3ccc(Br)cc3)n2)cc1OC(C)=O,11.7 µM,14.9 µM,12.9 µM,0.29 µM,12.8 µM,0.99 µM
CC(=O)Oc1ccc(/C=C/C(=O)OCCCSc2nc(-c3ccc(S(N)(=O)=O)cc3)n(-c3ccc(F)cc3)n2)cc1OC(C)=O,11.5 µM,10.5 µM,9.92 µM,0.36 µM,10.9 µM,1.03 µM
COc1cc(/C=C/C(=O)OCCSc2nc(-c3ccc(S(C)(=O)=O)cc3)n(-c3ccc(C)cc3)n2)ccc1OC(C)=O,14.1 µM,15.5 µM,15 µM,0.87 µM,15.3 µM,0.98 µM
CC(=O)Oc1ccc(/C=C/C(=O)NCCSc2nc(-c3ccc(S(C)(=O)=O)cc3)n(-c3ccc(F)cc3)n2)cc1OC(C)=O,15.1 µM,18 µM,17 µM,0.16 µM,14.6 µM,0.95 µM
CS(=O)(=O)c1ccc(-c2nc(SCCOC(=O)/C=C/c3ccc(O)c(O)c3)nn2-c2ccccc2)cc1,14.8 µM,14.6 µM,13.8 µM,0.67 µM,15 µM,0.85 µM
CC(=O)Oc1ccc(/C=C/C(=O)OCCSc2nc(-c3ccc(S(C)(=O)=O)cc3)n(-c3ccccc3)n2)cc1OC(C)=O,–,–,–,0.92 µM,–,1.21 µM
CC(=O)Oc1ccc(/C=C/C(=O)OCCCSc2nc(-c3ccc(S(N)(=O)=O)cc3)n(-c3ccccc3)n2)cc1OC(C)=O,–,–,–,0.91 µM,–,1.07 µM
COc1cc(/C=C/C(=O)OCCSc2nc(-c3ccc(S(C)(=O)=O)cc3)n(-c3ccccc3)n2)ccc1OC(C)=O,–,–,–,0.62 µM,–,0.96 µM
NS(=O)(=O)c1ccc(-c2nc(SCCOC(=O)/C=C/c3ccc(O)c(O)c3)nn2-c2ccccc2)cc1,15 µM,15 µM,14.1 µM,0.62 µM,15 µM,0.8 µM
O=C(O)/C=C/c1ccc(O)c(O)c1 [CAFFEIC ACID],> 100 µM,> 100 µM,> 100 µM,–,> 100 µM,–
CC(=O)Oc1ccc(/C=C/C(=O)NCCCSc2nc(-c3ccc(S(C)(=O)=O)cc3)n(-c3ccc(F)cc3)n2)cc1OC(C)=O,20.8 µM,17.6 µM,21.8 µM,0.17 µM,15.2 µM,0.98 µM
CC(=O)Oc1ccc(/C=C/C(=O)OCCSc2nc(-c3ccc(S(N)(=O)=O)cc3)n(-c3ccc(Br)cc3)n2)cc1OC(C)=O,–,–,–,0.31 µM,–,1.05 µM
CC(=O)Oc1ccc(/C=C/C(=O)OCCSc2nc(-c3ccc(S(C)(=O)=O)cc3)n(-c3ccc(F)cc3)n2)cc1OC(C)=O,12.8 µM,15.7 µM,11.8 µM,0.18 µM,14.2 µM,1.05 µM
COc1cc(/C=C/C(=O)OCCSc2nc(-c3ccc(S(C)(=O)=O)cc3)n(-c3ccc(Br)cc3)n2)ccc1OC(C)=O,12.1 µM,13.1 µM,11.1 µM,0.29 µM,12.4 µM,0.94 µM
CC(=O)Oc1ccc(/C=C/C(=O)OCCSc2nc(-c3ccc(S(N)(=O)=O)cc3)n(-c3ccccc3)n2)cc1OC(C)=O,–,–,–,0.85 µM,–,1.11 µM
CC(=O)Oc1ccc(/C=C/C(=O)NCCSc2nc(-c3ccc(S(N)(=O)=O)cc3)n(-c3ccc(Br)cc3)n2)cc1OC(C)=O,16.7 µM,17 µM,18.7 µM,0.18 µM,15.2 µM,0.99 µM
CC(=O)Oc1ccc(/C=C/C(=O)NCCCSc2nc(-c3ccc(S(N)(=O)=O)cc3)n(-c3ccccc3)n2)cc1OC(C)=O,31 µM,35.2 µM,32.7 µM,0.63 µM,29.1 µM,0.97 µM
CC(=O)Oc1ccc(/C=C/C(=O)OCCSc2nc(-c3ccc(S(N)(=O)=O)cc3)n(-c3ccc(F)cc3)n2)cc1OC(C)=O,11 µM,9.84 µM,12 µM,0.39 µM,11 µM,1.06 µM
COc1cc(/C=C/C(=O)OCCSc2nc(-c3ccc(S(C)(=O)=O)cc3)n(-c3ccc(F)cc3)n2)ccc1OC(C)=O,10.8 µM,12.8 µM,9.61 µM,0.24 µM,11.2 µM,0.92 µM
COc1cc(/C=C/C(=O)OCCSc2nc(-c3ccc(S(C)(=O)=O)cc3)n(-c3ccc(C(F)(F)F)cc3)n2)ccc1OC(C)=O,10.8 µM,9.81 µM,9.65 µM,0.23 µM,10.5 µM,0.92 µM
CC(=O)Oc1ccc(/C=C/C(=O)NCCCSc2nc(-c3ccc(S(C)(=O)=O)cc3)n(-c3ccc(Br)cc3)n2)cc1OC(C)=O,26.1 µM,23.9 µM,23.3 µM,0.24 µM,16.4 µM,0.99 µM
O=C(/C=C/c1ccc(O)c(O)c1)OCCc1ccccc1 [CAFFEIC ACID PHENETHYL ESTER],11.3 µM,10.2 µM,9.72 µM,–,10.7 µM,–
COc1cc(/C=C/C(=O)OCCSc2nc(-c3ccc(S(C)(=O)=O)cc3)n(-c3ccccc3)n2)ccc1O,–,–,–,0.58 µM,–,0.84 µM
CS(=O)(=O)c1ccc(-c2nc(SCCCOC(=O)/C=C/c3ccc(O)c(O)c3)nn2-c2ccc(Br)cc2)cc1,12.4 µM,12.3 µM,11.2 µM,0.37 µM,13.1 µM,0.79 µM
CC(=O)Oc1ccc(/C=C/C(=O)OCCSc2nc(-c3ccc(S(C)(=O)=O)cc3)n(-c3ccc(C(F)(F)F)cc3)n2)cc1OC(C)=O,11.3 µM,14.5 µM,10.2 µM,0.19 µM,11.5 µM,1.06 µM
